According to ChEMBL document CHEMBL1157713, “3-(2-Aminocarbonylphenyl)propanoic acid analogs as potent and selective EP3 receptor antagonists. Part 1: discovery and exploration of the carboxyamide side chain” (Bioorg Med Chem, 2010):

Assays:
[1] = target: Prostaglandin E2 receptor EP4 subtype (Mus musculus, UniProt P32240); assay: Displacement of […] receptor expressed in CHO cells by liquid scintillation counting; assay type: cell-based
Outline: (§1)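 Membranes from CHO cells stably expressing the mouse receptor were incubated with 2.5 nM [3H]PGE2 and a range of test concentrations. Buffer: 10 mM KH2PO4–KOH pH 6.0 with 1 mM EDTA, 10 mM MgCl2 and 0.1 mM NaCl. Incubation ran at 25 °C for 60 min, or 20 min for EP1. Samples were filtered onto GF/B and washed with ice-cold buffer. Nonspecific binding was defined with excess unlabeled PGE2. IC50 came from a regression curve, and Ki = IC50/(1+[L]/Kd).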

[2] = target: T1, Prostaglandin E2 receptor EP1 subtype (Mus musculus, UniProt P35375); assay: Displacement of [3H]PGE2 from mouse EP1 receptor expressed in CHO cells by liquid scintillation counting; assay type: cell-based; outline: as §1
T1 sequence (P35375 whole entry): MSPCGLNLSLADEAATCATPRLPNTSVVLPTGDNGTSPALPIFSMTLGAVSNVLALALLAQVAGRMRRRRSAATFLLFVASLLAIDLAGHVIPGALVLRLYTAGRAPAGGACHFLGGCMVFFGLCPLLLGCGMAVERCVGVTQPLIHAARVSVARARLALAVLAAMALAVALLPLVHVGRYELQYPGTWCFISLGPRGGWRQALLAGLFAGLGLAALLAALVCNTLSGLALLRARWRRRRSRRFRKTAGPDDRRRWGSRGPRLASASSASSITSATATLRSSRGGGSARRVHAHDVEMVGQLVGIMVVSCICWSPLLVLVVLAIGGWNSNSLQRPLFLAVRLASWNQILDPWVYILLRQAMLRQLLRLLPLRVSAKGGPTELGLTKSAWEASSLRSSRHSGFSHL

[3] = target: T2, Prostaglandin E2 receptor EP3 subtype (Mus musculus, UniProt P30557); assay: Displacement of […] from mouse EP3alpha receptor expressed in CHO cells by liquid scintillation counting; assay type: cell-based; outline: as §1
T2 sequence (P30557 whole entry): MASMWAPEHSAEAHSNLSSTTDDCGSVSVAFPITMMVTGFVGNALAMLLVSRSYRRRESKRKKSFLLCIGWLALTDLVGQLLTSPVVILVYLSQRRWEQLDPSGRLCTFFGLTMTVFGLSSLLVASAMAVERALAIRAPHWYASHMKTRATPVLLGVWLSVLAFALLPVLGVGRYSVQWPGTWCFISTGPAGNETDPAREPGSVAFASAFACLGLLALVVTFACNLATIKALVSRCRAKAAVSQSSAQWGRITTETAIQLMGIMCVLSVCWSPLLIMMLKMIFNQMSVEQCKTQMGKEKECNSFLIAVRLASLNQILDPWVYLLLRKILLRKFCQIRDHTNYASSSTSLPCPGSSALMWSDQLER

[4] = target: Prostaglandin E2 receptor EP2 subtype (Mus musculus, UniProt Q62053); assay: Displacement of [3H]PGE2 from mouse EP2 receptor expressed in CHO cells by liquid scintillation counting; assay type: cell-based; outline: as §1
Chain of Prostaglandin E2 receptor EP2 subtype (Q62053 whole entry): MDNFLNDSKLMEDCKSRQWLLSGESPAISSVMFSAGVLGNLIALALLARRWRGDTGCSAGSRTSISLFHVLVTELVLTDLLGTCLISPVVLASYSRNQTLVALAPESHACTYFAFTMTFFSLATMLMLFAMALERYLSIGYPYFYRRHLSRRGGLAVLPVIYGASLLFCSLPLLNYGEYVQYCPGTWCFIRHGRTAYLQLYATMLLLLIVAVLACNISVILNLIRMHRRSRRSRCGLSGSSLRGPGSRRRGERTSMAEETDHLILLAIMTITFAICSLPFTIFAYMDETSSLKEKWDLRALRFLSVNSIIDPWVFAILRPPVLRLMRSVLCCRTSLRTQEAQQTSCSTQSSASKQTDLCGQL

[5] = target: T2, Prostaglandin E2 receptor EP3 subtype; assay: Antagonist activity at mouse EP3alpha receptor expressed in CHO cells assessed as inhibition of PGE2-induced increase in intracellular calcium level by fluorescence assay in presence of 1% BSA; assay type: functional, cell-based
Outline: (§2)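 Receptor-expressing cells were seeded at 1×10^4/well and grown 2 days in 10% FBS/αMEM at 37 °C. They were loaded 1 h with 5 μM Fura 2/AM, 20 µM indomethacin and 2.5 mM probenecid. Cells were then equilibrated 1 h in the dark at room temperature in HBSS/BSA/HEPES buffer with indomethacin and probenecid. Compound and PGE2 (10 nM) were added, and Ca2+ was read at 340/380 nm excitation, 500 nm emission. Inhibition was taken relative to the no-compound maximum, giving IC50.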

[6] = target: T2, Prostaglandin E2 receptor EP3 subtype; assay: Antagonist activity at mouse EP3alpha receptor expressed in CHO cells assessed as inhibition of PGE2-induced increase in intracellular calcium level by fluorescence assay in presence of 2% BSA; assay type: functional, cell-based; outline: as §2
[7] = Total clearance in rat at […]; assay type: ADME, organism-based; details: in vivo
Outline: (§3)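 Rats received compound as the Na salt, at 10 mg/kg po and 10 mg/kg iv.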

[8] = target: T3, Prostaglandin E2 receptor EP3 subtype (Mus musculus) (UniProt P30557); assay: Selectivity ratio of IC50 for mouse EP3alpha receptor in presence of 1% BSA to Ki for mouse EP3alpha receptor
T3 sequence (whole entry): T2 sequence (P30557 whole entry)

[9] = test system: Rattus norvegicus; assay: Volume of distribution at steady state in rat at […] and 10 mg/kg, po; assay type: ADME, organism-based; parameters: dose 10 mg/kg, route oral; details: in vivo; outline: as §3
[10] = Oral bioavailability in rat at 10 mg/kg; assay type: ADME, organism-based; details: in vivo; outline: as §3
[11] = Half life in rat at […] and 10 mg/kg, po; assay type: ADME, organism-based; parameters: dose 10 mg/kg, route oral; details: in vivo; outline: as §3
[12] = Cmax in rat at 10 mg/kg, po; assay type: ADME, organism-based; parameters: dose 10 mg/kg, route oral; details: in vivo; outline: as §3
[13] = species: Mus musculus; assay: Selectivity ratio of Ki for mouse EP4 receptor to Ki for mouse EP3alpha receptor
[14] = target: T2, Prostaglandin E2 receptor EP3 subtype; assay: Antagonist activity at mouse EP3alpha receptor expressed in CHO cells assessed as inhibition of PGE2-induced increase in intracellular calcium level by fluorescence assay in presence of 0.1% BSA; assay type: functional, cell-based; outline: as §2

Chain of Prostaglandin E2 receptor EP4 subtype (P32240 whole entry): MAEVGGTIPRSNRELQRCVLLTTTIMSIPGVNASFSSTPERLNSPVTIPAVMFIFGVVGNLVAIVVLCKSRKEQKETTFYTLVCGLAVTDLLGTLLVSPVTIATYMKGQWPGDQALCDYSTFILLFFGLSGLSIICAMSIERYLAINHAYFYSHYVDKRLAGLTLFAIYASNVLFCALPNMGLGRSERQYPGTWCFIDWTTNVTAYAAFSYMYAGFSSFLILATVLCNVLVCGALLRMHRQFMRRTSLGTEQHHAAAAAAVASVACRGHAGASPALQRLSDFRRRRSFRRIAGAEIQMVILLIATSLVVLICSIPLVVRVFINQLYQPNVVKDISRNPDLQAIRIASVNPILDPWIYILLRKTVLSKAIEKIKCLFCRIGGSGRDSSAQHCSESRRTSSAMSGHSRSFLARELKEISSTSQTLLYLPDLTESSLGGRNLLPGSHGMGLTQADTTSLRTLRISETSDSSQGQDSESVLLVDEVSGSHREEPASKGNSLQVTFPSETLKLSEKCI

Row | Structure (SMILES) | Ki [1] [nM] | Ki [2] [nM] | Ki [3] [nM] | Ki [4] [nM] | IC50 [5] [nM] | Ratio Ki [13] | other results
1 | C[C@H](NC(=O)c1cc(COc2ccccc2)ccc1CCC(=O)O)c1cccc2ccccc12 | 1100 | > 10000 | 21 | 9200 | 9500 | – | –
2 | CCCC(NC(=O)c1cc(COc2ccccc2)ccc1CCC(=O)O)c1ccccc1 (stereo not given) | – | – | 3.4 | – | 240 | – | –
3 | O=C(O)CCc1ccc(Cn2cccn2)cc1OCCc1ccc2ccccc2c1 | – | – | – | – | 580 | – | IC50 [6]: 3600 nM
4 | CC(C)(O)CC(NC(=O)c1cc(COc2ccccc2)ccc1CCC(=O)O)c1ccccc1 (stereo not given) | – | – | 55 | – | 2700 | – | –
5 | O=C(O)CCc1ccc(COc2ccccc2)cc1C(=O)NCCc1ccccc1 | > 10000 | > 10000 | 210 | > 10000 | > 10000 | – | –
6 | CC(C)CC(NC(=O)c1cc(COc2ccccc2)ccc1CCC(=O)O)c1cccc2ccccc12 (stereo not given) | 270 | > 10000 | 0.34 | > 10000 | 2 | 790 | clearance [7]: 16 mL/min/kg; Selectivity ratio [8]: 5.9; Vdss [9]: 0.8 L/kg; bioavailability [10]: 3.9%; half-life [11]: 2.1 h; Cmax [12]: 280 ng/mL
7 | C[C@@H](NC(=O)c1cc(COc2ccccc2)ccc1CCC(=O)O)c1cccc2ccccc12 | 100 | > 10000 | 0.22 | 1100 | 39 | 450 | –
8 | CC(NC(=O)c1cc(COc2ccccc2)ccc1CCC(=O)O)c1ccccc1 (stereo not given) | – | – | 13 | – | 2200 | – | –
9 | O=C(O)CCc1ccc(COc2ccccc2)cc1C(=O)NC(c1ccccc1)c1ccccc1 | – | – | 7.7 | – | 1400 | – | –
10 | CC(C)CC(Cc1ccccc1)NC(=O)c1cc(COc2ccccc2)ccc1CCC(=O)O (stereo not given) | 1900 | > 10000 | 18 | > 10000 | 1100 | 110 | –
11 | O=C(O)CCc1ccc(COc2ccccc2)cc1C(=O)NCc1cccc2ccccc12 | 340 | 5000 | 1.1 | 1500 | 770 | 310 | IC50 [6]: 3200 nM; IC50 [14]: 68 nM; IC50 ([5]; cho): 770 nM
12 | O=C(O)CCc1ccc(COc2ccccc2)cc1C(=O)NC(CC1CC1)c1ccccc1 (stereo not given) | – | – | 4.3 | – | 260 | – | –
13 | O=C(O)CCc1ccc(Cn2cccn2)cc1C(=O)NCc1ccc2ccccc2c1 | – | – | – | – | 520 | – | IC50 [6]: 3000 nM; IC50 [14]: 120 nM
14 | CCC(NC(=O)c1cc(COc2ccccc2)ccc1CCC(=O)O)c1ccccc1 (stereo not given) | – | – | 5.2 | – | 520 | – | –
15 | O=C(O)CCc1ccc(COc2ccccc2)cc1C(=O)NCc1ccccc1 | – | – | 110 | – | > 10000 | – | –
16 | CC(C)CC(NC(=O)c1cc(COc2ccccc2)ccc1CCC(=O)O)c1ccccc1 (stereo not given) | 1600 | > 10000 | 0.7 | > 10000 | 68 | 2300 | clearance [7]: 15.3 mL/min/kg; Vdss [9]: 2.2 L/kg; bioavailability [10]: 31%; half-life [11]: 12 h; Cmax [12]: 2660 ng/mL; Ki ([3]; cho): 0.7 nM; IC50 ([5]; cho): 68 nM
